From ChEMBL document CHEMBL4819144, “Structure-activity relationships of pyrimidine nucleotides containing a 5'-α,β-methylene diphosphonate at the P2Y6 receptor” (Bioorg Med Chem Lett, 2021)
Each block holds one compound with its values, some of them ahead of it.

Columns and labels:
P2Y purinoceptor 6 [1] = target: T1, P2Y purinoceptor 6 (Homo sapiens, UniProt Q15077); test: Agonist activity at human P2Y6R expressed in 1321N1 cells assessed as calcium mobilization measured by microplate reader method; type: functional, cell-based
T1 sequence (Q15077 whole entry): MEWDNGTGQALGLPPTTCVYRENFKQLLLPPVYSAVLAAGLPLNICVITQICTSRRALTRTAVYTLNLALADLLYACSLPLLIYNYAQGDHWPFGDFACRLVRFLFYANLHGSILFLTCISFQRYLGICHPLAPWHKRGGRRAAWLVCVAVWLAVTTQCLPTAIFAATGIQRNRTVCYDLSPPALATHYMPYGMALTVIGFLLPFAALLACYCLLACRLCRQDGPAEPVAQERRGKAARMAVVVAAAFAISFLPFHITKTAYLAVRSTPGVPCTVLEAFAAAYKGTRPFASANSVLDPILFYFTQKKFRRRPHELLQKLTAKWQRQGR

P2Y purinoceptor 14 [2] = target: T2, P2Y purinoceptor 14 (Homo sapiens, UniProt Q15391); test: Binding affinity to human P2Y14 expressed in CHO cells; type: cell-based
T2 sequence (Q15391 whole entry): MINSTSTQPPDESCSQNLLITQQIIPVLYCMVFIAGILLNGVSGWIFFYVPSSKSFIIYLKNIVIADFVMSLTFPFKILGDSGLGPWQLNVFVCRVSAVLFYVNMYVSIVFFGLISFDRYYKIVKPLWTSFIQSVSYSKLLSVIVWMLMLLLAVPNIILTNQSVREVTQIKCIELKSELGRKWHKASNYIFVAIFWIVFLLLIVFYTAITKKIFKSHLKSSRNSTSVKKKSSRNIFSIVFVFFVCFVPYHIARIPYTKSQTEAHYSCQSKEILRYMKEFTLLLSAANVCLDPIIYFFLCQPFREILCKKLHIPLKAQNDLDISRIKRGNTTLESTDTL
How it was run: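 Whole CHO cells stably expressing human P2Y14R; a fluorescent antagonist serves as tracer and binding is read by flow cytometry; IC50 from inhibition of tracer binding.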

P2Y purinoceptor 6 [3] = target: T1, P2Y purinoceptor 6; test: Agonist activity at human P2Y6R expressed in 1321N1 cells assessed as calcium mobilization measured by FLIPR method; type: functional, cell-based
5'-nucleotidase = target: T3, 5'-nucleotidase (Rattus norvegicus, UniProt P21588); test: Inhibition of rat CD73 using [3H]-AMP as substrate by radiometric assay
T3 sequence (P21588 whole entry): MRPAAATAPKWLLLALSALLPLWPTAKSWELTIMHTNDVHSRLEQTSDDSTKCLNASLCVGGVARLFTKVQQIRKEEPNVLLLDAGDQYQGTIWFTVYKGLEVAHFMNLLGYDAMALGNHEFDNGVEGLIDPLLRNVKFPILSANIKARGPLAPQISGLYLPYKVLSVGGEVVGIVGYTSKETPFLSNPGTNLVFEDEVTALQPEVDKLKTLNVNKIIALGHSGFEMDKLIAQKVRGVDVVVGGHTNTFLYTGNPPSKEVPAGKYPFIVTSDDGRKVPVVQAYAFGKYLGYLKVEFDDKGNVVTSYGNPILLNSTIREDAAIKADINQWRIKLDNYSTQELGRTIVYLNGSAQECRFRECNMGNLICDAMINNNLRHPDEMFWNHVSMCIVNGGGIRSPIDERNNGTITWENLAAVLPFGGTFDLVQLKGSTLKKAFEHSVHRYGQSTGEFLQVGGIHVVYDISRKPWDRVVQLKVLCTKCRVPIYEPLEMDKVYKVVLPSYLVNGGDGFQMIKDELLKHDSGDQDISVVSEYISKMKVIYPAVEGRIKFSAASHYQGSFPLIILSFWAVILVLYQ

Homo sapiens = species: Homo sapiens; test: Selectivity ratio of IC50 for human P2Y14 expressed in CHO cells to EC50 for human P2Y6R expressed in 1321N1 cells; type: cell-based
How it was run: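 The ratio divides the hP2Y14R IC50 by the hP2Y6R EC50. The IC50 comes from flow-cytometric displacement of a fluorescent antagonist tracer in whole hP2Y14R-CHO cells.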

P2Y purinoceptor 6 [4] = target: T1, P2Y purinoceptor 6; test: Agonist activity at human P2Y6R expressed in 1321N1 cells assessed as calcium mobilization at 3 uM measured by microplate reader method relative to control; type: functional, cell-based
How it was run: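 Human P2Y6R stably expressed in 1321N1 astrocytoma cells; fluorescence-based (FLIPR) Ca2+ mobilization read-out; agonist tested at a single 3 µM concentration and expressed as % activation.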

P2Y purinoceptor 6 [5] = target: T1, P2Y purinoceptor 6; test: Agonist activity at human P2Y6R expressed in 1321N1 cells by PLC assay; conditions: dose 3.0 µM, time 30.0 min
[6] = target: D(3) dopamine receptor (Homo sapiens) (UniProt P35462); test: Displacement of [3H]-N-methylspiperone from dopamine D3 receptor (unknown origin) at 10 uM relative to control
Sequence of D(3) dopamine receptor (Homo sapiens) (P35462 whole entry): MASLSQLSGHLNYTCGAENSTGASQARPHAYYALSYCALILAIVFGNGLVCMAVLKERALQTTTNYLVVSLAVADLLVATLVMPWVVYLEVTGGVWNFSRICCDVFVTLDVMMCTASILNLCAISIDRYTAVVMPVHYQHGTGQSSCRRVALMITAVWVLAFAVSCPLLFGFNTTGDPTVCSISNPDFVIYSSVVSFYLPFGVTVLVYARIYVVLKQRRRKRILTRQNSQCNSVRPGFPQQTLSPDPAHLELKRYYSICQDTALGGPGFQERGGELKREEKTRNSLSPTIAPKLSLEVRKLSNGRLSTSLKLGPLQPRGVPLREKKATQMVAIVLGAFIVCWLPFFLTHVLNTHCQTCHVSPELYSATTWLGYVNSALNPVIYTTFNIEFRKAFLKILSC

[7] = target: Sigma non-opioid intracellular receptor 1 (Homo sapiens) (UniProt Q99720); test: Displacement of [3H]-Pentazocine from sigma-1 receptor (unknown origin) at 10 uM relative to control
Sequence of Sigma non-opioid intracellular receptor 1 (Homo sapiens) (Q99720 whole entry): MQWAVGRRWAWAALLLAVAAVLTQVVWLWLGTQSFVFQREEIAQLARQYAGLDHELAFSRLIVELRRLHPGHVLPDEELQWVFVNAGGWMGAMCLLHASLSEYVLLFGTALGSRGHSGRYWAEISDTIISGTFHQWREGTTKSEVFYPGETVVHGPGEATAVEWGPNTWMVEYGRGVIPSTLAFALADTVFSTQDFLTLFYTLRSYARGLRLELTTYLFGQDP

P2Y purinoceptor 14 [8] = target: T2, P2Y purinoceptor 14; test: Agonist activity at human P2Y14 expressed in CHO cells

EC50 (P2Y purinoceptor 6 [1]): 549 nM | IC50 (P2Y purinoceptor 14 [2]): 21500 nM | EC50 (P2Y purinoceptor 6 [3]): 549 nM | IC50 (5'-nucleotidase): 85 nM
SMILES: O=c1[nH]/c(=N/OCc2ccccc2)c(F)cn1[C@@H]1O[C@H](COP(=O)(O)CP(=O)(O)O)[C@@H](O)[C@H]1O
Ratio IC50/EC50 (Homo sapiens): 39

Activity (P2Y purinoceptor 6 [4]): 5.7%
SMILES: Nc1nc(=O)n([C@@H]2O[C@H](COP(=O)(O)CP(=O)(O)O)[C@@H](O)[C@H]2O)cc1F

EC50 (P2Y purinoceptor 6 [5]): 1990 nM
SMILES: O=c1ccn([C@@H]2O[C@H](COP(=O)(O)CP(=O)(O)O)[C@@H](O)[C@H]2O)c(=S)[nH]1

IC50 (5'-nucleotidase): 112 nM
SMILES: O=c1[nH]/c(=N\OCc2ccccc2)ccn1[C@@H]1O[C@H](COP(=O)(O)CP(=O)(O)O)[C@@H](O)[C@H]1O

EC50 (P2Y purinoceptor 6 [1]): 1670 nM | inhibition [6]: 85%
SMILES: COC(=O)c1ccc(CO/N=c2/ccn([C@@H]3O[C@H](COP(=O)(O)CP(=O)(O)O)[C@@H](O)[C@H]3O)c(=O)[nH]2)cc1

Activity (P2Y purinoceptor 6 [4]): 3.6%
SMILES: Cn1c(=O)n([C@@H]2O[C@H](COP(=O)(O)CP(=O)(O)O)[C@@H](O)[C@H]2O)cc/c1=N/OCc1ccccc1

Activity (P2Y purinoceptor 6 [4]): 2.7%
SMILES: CCCn1c(=O)ccn([C@@H]2O[C@H](COP(=O)(O)CP(=O)(O)O)[C@@H](O)[C@H]2O)c1=O

IC50 (P2Y purinoceptor 14 [2]): > 100000 nM | IC50 (5'-nucleotidase): 30 nM
SMILES: O=c1[nH]/c(=N\OCc2ccc(C(F)(F)F)cc2)ccn1[C@@H]1O[C@H](COP(=O)(O)CP(=O)(O)O)[C@@H](O)[C@H]1O

Activity (P2Y purinoceptor 6 [4]): 5.2%
SMILES: O=c1cnn([C@@H]2O[C@H](COP(=O)(O)CP(=O)(O)O)[C@@H](O)[C@H]2O)c(=O)[nH]1

EC50 (P2Y purinoceptor 6 [1]): 1590 nM | inhibition [7]: 59%
SMILES: O=c1[nH]/c(=N\OCc2ccc(S(F)(F)(F)(F)F)cc2)ccn1[C@@H]1O[C@H](COP(=O)(O)CP(=O)(O)O)[C@@H](O)[C@H]1O

IC50 (5'-nucleotidase): > 1000 nM
SMILES: O=c1[nH]c(=O)n([C@@H]2O[C@H](COP(=O)(O)CP(=O)(O)O)[C@@H](O)[C@H]2O)cc1F

Activity (P2Y purinoceptor 6 [4]): 5.7%
SMILES: CCn1c(=O)n([C@@H]2O[C@H](COP(=O)(O)CP(=O)(O)O)[C@@H](O)[C@H]2O)cc/c1=N/OCc1ccccc1

IC50 (5'-nucleotidase): 321 nM
SMILES: Cc1cn([C@@H]2O[C@H](COP(=O)(O)CP(=O)(O)O)[C@@H](O)[C@H]2O)c(=O)[nH]/c1=N/OCc1ccccc1

EC50 (P2Y purinoceptor 6 [1]): 793 nM
SMILES: O=c1[nH]/c(=N\OCc2ccccc2)ccn1[C@@H]1O[C@H](COP(=O)(O)OP(=O)(O)O)[C@@H](O)[C@H]1O

Activity (P2Y purinoceptor 6 [4]): 3.4%
SMILES: Nc1nc(=O)n([C@@H]2O[C@H](COP(=O)(O)CP(=O)(O)O)[C@@H](O)[C@H]2O)cc1I

IC50 (P2Y purinoceptor 14 [2]): 16600 nM
SMILES: O=c1[nH]c(=O)n([C@@H]2O[C@H](COP(=O)(O)CP(=O)(O)O)[C@@H](O)[C@H]2O)cc1Cl

EC50 (P2Y purinoceptor 6 [1]): 104 nM
SMILES: O=c1[nH]c(=O)n([C@@H]2O[C@H](COP(=O)(O)CP(=O)(O)O)[C@@H](O)[C@H]2O)cc1Br

Activity (P2Y purinoceptor 6 [4]): 2.4%
SMILES: O=c1ccn([C@@H]2O[C@H](COP(=O)(O)CP(=O)(O)O)[C@@H](O)[C@@H]2O)c(=O)[nH]1

IC50 (P2Y purinoceptor 14 [2]): > 100000 nM
SMILES: O=c1[nH]/c(=N\OCc2ccc(Cl)cc2)ccn1[C@@H]1O[C@H](COP(=O)(O)CP(=O)(O)O)[C@@H](O)[C@H]1O

Activity (P2Y purinoceptor 6 [4]): 3%
SMILES: Cc1cn([C@@H]2O[C@H](COP(=O)(O)CP(=O)(O)O)[C@@H](O)[C@H]2O)c(=O)nc1N

IC50 (5'-nucleotidase): 1830 nM | EC50 (P2Y purinoceptor 14 [8]): 11 nM | EC50 (P2Y purinoceptor 6 [5]): 339 nM
SMILES: O=c1ccn([C@@H]2O[C@H](COP(=O)(O)CP(=O)(O)O)[C@@H](O)[C@H]2O)c(=O)[nH]1

EC50 (P2Y purinoceptor 6 [1]): 493 nM
SMILES: CO/N=c1/ccn([C@@H]2O[C@H](COP(=O)(O)OP(=O)(O)O)[C@@H](O)[C@H]2O)c(=O)[nH]1

EC50 (P2Y purinoceptor 6 [1]): 49.1 nM | IC50 (5'-nucleotidase): 162 nM
SMILES: O=c1[nH]c(=O)n([C@@H]2O[C@H](COP(=O)(O)CP(=O)(O)O)[C@@H](O)[C@H]2O)cc1I

EC50 (P2Y purinoceptor 6 [1]): 1450 nM | IC50 (P2Y purinoceptor 14 [2]): > 100000 nM | EC50 (P2Y purinoceptor 6 [3]): 1450 nM
SMILES: O=c1[nH]/c(=N\OCc2cccc(Cl)c2)ccn1[C@@H]1O[C@H](COP(=O)(O)CP(=O)(O)O)[C@@H](O)[C@H]1O

Activity (P2Y purinoceptor 6 [4]): 5.3%
SMILES: O=c1ccn([C@@H]2O[C@H](COP(=O)(O)CP(=O)(O)O)[C@@H](O)[C@H]2O)c(=O)n1Cc1ccccc1

IC50 (5'-nucleotidase): 257 nM
SMILES: CO/N=c1/ccn([C@@H]2O[C@H](COP(=O)(O)CP(=O)(O)O)[C@@H](O)[C@H]2O)c(=O)[nH]1

Activity (P2Y purinoceptor 6 [4]): 3.5%
SMILES: CCn1c(=O)ccn([C@@H]2O[C@H](COP(=O)(O)CP(=O)(O)O)[C@@H](O)[C@H]2O)c1=O
